Only a selection was taken, and hits are over-represented in it overall.
INS-1E ATP HTS = protection of INS-1E cells from cytokine death, primary screen, ATP luminescence, single point; INS-1E cytokine-induced death, 48 h; normalised: neutral wells 0, positive control 100; protection from cytokine-induced ATP loss, % at 10 µM; hit rate 0.1% among 20,000;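 active = mean replicate protection from cytokine-induced ATP loss at least 50% and at least 75% of replicates each reaching 50%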
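Assay system: INS-1E rat insulinoma cells. Amount: 8000 cells per well. Medium: phenol-red-free RPMI with 5% fetal bovine serum. Reagent: IL-1β, TNF-α and IFN-γ cytokine mix. Doses: one compound concentration, pin transfer. Schedule: 48 h co-treatment, 10 min post-lysis read. Detection: CellTiter-Glo luminescence measuring cellular ATP.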
A1 apoptosis 2 = A1 inhibitors via caspase activation, primary screen, cell-based, luminescence, HTS, two replicates | MEF A1-2A-BIM cells, caspase-Glo luminescence, 3 h; percent of clofoctol response, DMSO zero | caspase activation, % (test concentration not listed) | 24,000 tested, under 10 active | AID 2465, 2010; in the data active = caspase activation above about 5.9%
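system = A1-2A-BIM-expressing MEF cells | quantity = 2500 MEF cells/well | dosing = 50 nL compound per well, pinned | schedule = overnight cell settling, then 3 h compound exposure, 37 °C | signal = luminescence from DEVD-luciferin Caspase-Glo reagent, 1:1 in 50 mM HEPES, 1 h RT | read-out = Caspase-3/7 activation, seen as rise in luminescence signal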
T cruzi intra = inhibitors of intracellular Trypanosoma cruzi, primary screen, cell-based, plate reader, single point, set 2. intracellular Trypanosoma cruzi in host cells. activity score (inhibition), % at 5.01 µM. hit rate 4.9% among 22,000. AID 651903, 2012; in the data active = activity score above about 55%;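 also: parasites and compound incubated about four days before reading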
Of the large screens only hits and unclear results are named; the others gave an inactive call.

C[C@H]1CN([C@@H](C)CO)C(=O)c2cccc(NC(=O)Nc3ccc(C(F)(F)F)cc3)c2O[C@@H]1CN(C)C(=O)Nc1cccc2ccccc12	T cruzi intra 66
O=C(CCCCCCC(=O)Nc1ccccc1O)N/N=C/c1cc(Cl)cc(Cl)c1O	none
Cc1ccc(S(=O)(=O)Nc2ccc3c(c2)CC(=O)N([C@H](C)CO)C[C@H](C)[C@H](CN(C)S(=O)(=O)c2ccccc2)O3)cc1	none
C[C@H]1CN([C@@H](C)CO)C(=O)c2cccc(NC(=O)NC3CCCCC3)c2O[C@@H]1CN(C)Cc1ccc(Oc2ccccc2)cc1	none (no result: A1 apoptosis 2)
C[C@@H]1CN([C@@H](C)CO)C(=O)c2cccc(NC(=O)c3ccncc3)c2O[C@H]1CN(C)Cc1ccc(C(F)(F)F)cc1	T cruzi intra 77
COC(=O)[C@]1(Cc2ccccc2N=[N+]=[N-])N=C(c2ccc(OCCCO)cc2)O[C@@H]1c1ccccc1CN=[N+]=[N-]	none (no result: INS-1E ATP HTS, T cruzi intra)
O=C(CCCCCCC(=O)Nc1ccccc1O)NN=C1CCCC1	none (no result: A1 apoptosis 2)
O=C(NO)c1cccc(C(=O)N/N=C/c2ccc[nH]2)c1	none (no result: A1 apoptosis 2)
COc1ccc(S(=O)(=O)Nc2cccc3c2O[C@H](CN(C)C(=O)Nc2ccc(F)cc2)[C@@H](C)CN([C@H](C)CO)C3=O)cc1	none (no result: A1 apoptosis 2)
O=C(O)CCCCCC(=O)NN=C1CCCCCCC1	none
C[C@H]1CN([C@@H](C)CO)C(=O)c2cccc(NC(=O)c3ccncc3)c2O[C@@H]1CN(C)Cc1ccncc1	none (no result: A1 apoptosis 2)
C[C@@H]1CCCCO[C@@H](CN(C)C(=O)Nc2ccc(C(F)(F)F)cc2)[C@@H](C)CN([C@H](C)CO)C(=O)c2cc(NS(=O)(=O)c3ccc(Cl)cc3)ccc2O1	T cruzi intra 72 (no result: A1 apoptosis 2)
COC(=O)CCCCCCC(=O)N/N=C/c1ccc(N2CCCC2)cc1	none
C[C@@H]1CCCCO[C@@H](CN(C)Cc2ccc(C(F)(F)F)cc2)[C@@H](C)CN([C@@H](C)CO)C(=O)c2cc(NC(=O)Nc3ccc4c(c3)OCO4)ccc2O1	none (no result: INS-1E ATP HTS, T cruzi intra)
Cc1ccc(S(=O)(=O)Nc2ccc3c(c2)CC(=O)N([C@H](C)CO)C[C@@H](C)[C@@H](CN(C)S(=O)(=O)c2ccccc2)O3)cc1	T cruzi intra 69 (no result: A1 apoptosis 2)
C=CC[C@@]1(C(=O)N(C)C)N=C(c2ccc(OCCCO)cc2)O[C@@H]1c1ccccc1	none (no result: INS-1E ATP HTS, T cruzi intra)
C[C@@H]1CN([C@@H](C)CO)C(=O)c2cccc(NC(=O)CCCCCC(=O)Nc3ccccc3N)c2O[C@@H]1CN(C)Cc1ccc(Cl)c(Cl)c1	none (no result: A1 apoptosis 2)
C[C@H](CO)N1C[C@H](C)[C@H](CN(C)Cc2ccc(C(=O)O)cc2)Oc2c(NC(=O)Nc3ccc(C(F)(F)F)cc3)cccc2C1=O	none
C[C@@H]1CCCCO[C@@H](CN(C)Cc2ccc(Cl)c(Cl)c2)[C@@H](C)CN([C@H](C)CO)C(=O)c2cc(NC(=O)Nc3ccc4c(c3)OCO4)ccc2O1	T cruzi intra 67
CC(C)=CCC[C@@H](C)C/C=N/NC(=O)CCCCCC(=O)NO	none (no result: INS-1E ATP HTS, T cruzi intra)
C[C@@H]1CN([C@H](C)CO)C(=O)c2cccc(NC(=O)c3ccc(-c4nccs4)cc3)c2O[C@H]1CN(C)Cc1ccc(Cl)c(Cl)c1	none
C[C@@H]1CN([C@H](C)CO)C(=O)c2cccc(NC(=O)c3ccncc3)c2O[C@@H]1CN(C)Cc1ccc(C(F)(F)F)cc1	none
C[C@@H]1CN([C@H](C)CO)C(=O)c2cccc(NC(=O)c3cnccn3)c2O[C@H]1CN(C)Cc1ccc(C(F)(F)F)cc1	none
CC1(C)COC(CCC/C=N/NC(=O)CCCCCCC(=O)Nc2ccccc2O)OC1	none (no result: A1 apoptosis 2)
COc1cc(Br)c(/C=N/NC(=O)c2ccc(C(=O)NO)cc2)cc1OC	none (no result: INS-1E ATP HTS, T cruzi intra)
C[C@@H]1CN([C@H](C)CO)C(=O)c2cccc(NC(=O)CCCCCC(=O)Nc3ccccc3N)c2O[C@@H]1CN(C)S(=O)(=O)c1ccc(Cl)cc1	T cruzi intra inconclusive
COc1ccc(Br)cc1/C=N/NC(=O)CCCCC(=O)NO	none (no result: INS-1E ATP HTS, T cruzi intra)
C[C@@H]1CN([C@H](C)CO)C(=O)Cc2cc(NC(=O)C3CCCCC3)ccc2O[C@H]1CN(C)Cc1ccc(Oc2ccccc2)cc1	T cruzi intra 76 (no result: A1 apoptosis 2)
CCOc1cc(/C=N/NC(=O)c2cccc(C(=O)NO)c2)ccc1O	none (no result: A1 apoptosis 2)
C[C@H]1CN([C@@H](C)CO)C(=O)Cc2cc(NC(=O)Nc3ccc(C(F)(F)F)cc3)ccc2O[C@H]1CN(C)Cc1ccc(Cl)c(Cl)c1	T cruzi intra 78
O=C1O[C@@H](c2ccccc2)[C@@H](c2ccccc2)N2[C@@H](c3ccc(OCCO)cc3)[C@]3(C(=O)Nc4ccccc43)[C@@H](C(=O)NC[C@H](O)c3ccccc3)[C@H]12	none (no result: INS-1E ATP HTS, T cruzi intra)
COc1ccc(CCNC(=O)[C@@H]2c3ccccc3C(=O)N(Cc3ccccc3OC)[C@H]2c2ccc(CO)cc2)cc1	none (no result: INS-1E ATP HTS, T cruzi intra)
O=C(NCCCn1cc(C(=O)NO)nn1)Nc1ccccc1	none (no result: INS-1E ATP HTS, T cruzi intra)
C[C@H](CO)N1C[C@H](C)[C@H](CN(C)Cc2ccc(Cl)c(Cl)c2)Oc2ccc(NC(=O)Nc3ccc(C(F)(F)F)cc3)cc2CC1=O	T cruzi intra 63 (no result: A1 apoptosis 2)
